In the library only some 1.3% were active in any assay of this set; here they are far more common.
CHT block: inhibitors of human choline transporter CHT | CHT-expressing cells, membrane potential dye, choline response; hits give low values | AID 488975 | hit rate 0.86% among 310,000 | Q9GZV3 | B-score at 10 µM;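 active = B-score over 3 SD under the library average, and starting fluorescence ratio not unusually high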;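 note: choline stimulus applied at its EC90 after an EC20 pre-addition; B-score computed on integrated fluorescence ratio after choline addition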
CHT allo act: allosteric activators of human choline transporter CHT | Q9GZV3 | B-score at 10 µM | CHT-expressing cells, membrane potential dye, choline EC20; hits give high values; LV-AA mutant CHT in HEK293 cells | hit rate 0.49% among 310,000 | AID 488977;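 active = initial fluorescence not abnormally high and integrated response B-score, plate-corrected, over 3 SD above library mean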
proCasp7 act: activates human procaspase-7, counter-screen for procaspase-3 activators. P55210. recombinant procaspase-7, Ac-DEVD-pNA absorbance 405 nm; D23A/D198A/D206A triple mutant, cannot self-cleave; scale: DMSO 0, 5 µM enzyme 100. activation, % at 8.5 µM. hit rate 0.093% among 330,000. AID 463210;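 active = percent activation above the screen-wide mean plus 3 SD, cut at about 25% in these data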
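System: Procaspase-7 triple mutant (PC-7 D3A); measure: % activation from two-timepoint absorbance difference, scaled to controls; times: 1 h compound preincubation, 2 h substrate cleavage, 25 °C; also added: Ac-DEVD-pNA substrate, 400 µM as added; measured by: Epi-absorbance of released pNA at 405 nm, two timepoints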
procasp3 activ: activates human procaspase-3. hit rate 0.11% among 330,000. AID 463141. activation, % at 8.5 µM. recombinant procaspase-3 D3A, Ac-DEVD-pNA absorbance 405 nm;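 active = activation above the mean of all tested compounds plus 3 SD, cut at about 21% in these data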;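 note: 0% = DMSO alone and 100% = DMSO wells spiked with extra 5 µM PC-3 D3A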
Target sequence (P42574 whole entry D9A/D28A/D175A): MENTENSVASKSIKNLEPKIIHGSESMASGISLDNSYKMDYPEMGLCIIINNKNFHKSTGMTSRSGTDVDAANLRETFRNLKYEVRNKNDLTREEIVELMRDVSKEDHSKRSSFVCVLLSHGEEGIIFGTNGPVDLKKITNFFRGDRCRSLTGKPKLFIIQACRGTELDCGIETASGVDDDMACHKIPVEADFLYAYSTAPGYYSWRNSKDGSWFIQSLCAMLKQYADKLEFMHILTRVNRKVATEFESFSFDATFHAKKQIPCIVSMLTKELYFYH
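Test system: Procaspase-3 D3A mutant, all three cleavage aspartates alanine | Dosing: Single dose, 8.5 µM nominal compound, 0.8% DMSO | Schedule: 1 h preincubation, 2 h reaction | Technique: 405 nm absorbance of p-nitroaniline, reads at 0 and 120 min | Repeats: One well per compound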
CHT activ conf: human CHT activation, confirmatory screen. shares compounds with CHT allo act. CHT-expressing cells, membrane potential dye fluorescence (FDSS); % of choline EC20–EC90 response window; HEK293 expressing CHT LV-AA mutant; choline added at its EC20. activation, % at 10 µM. hit rate 91% among 2,500. AID 504833;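 active = primary screen active, with duplicate mean activation above negative control mean plus 3 SD, cut at about 11% in these data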
HEK293 MP dye: counter-screen for CHT activators: effect in parental HEK293 cells | shares compounds with CHT allo act | membrane potential dye fluorescence (FDSS); measured after EC20 choline addition | ratio readout change at 10 µM, hits read low | hit rate 62% among 2,500;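 active = duplicate-averaged ratio beyond 3 SD from buffer wells, up or down, though filed actives are nearly all decreases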
An asterisk follows results filed as active; i = inactive; . = no result shown.

SMILES | CHT block | CHT allo act | proCasp7 act | procasp3 activ | CHT activ conf | HEK293 MP dye
O/N=C/c1cc(Br)ccc1OCc1ccc(F)cc1 | i | i | 7 | -1 | . | .
CCOC(=O)CC1C(=O)NCCN1C(=O)c1cc2c(=O)n3cccc(C)c3nc2s1 (stereo unspecified) | i | 6.8* | 2 | 0 | 17* | -37*
O=C(Nc1scc(-c2ccc(Br)cc2)c1C(=O)O)c1ccccc1F | i | i | -1 | 1 | . | .
COc1ccc(C2Nc3ccccc3C(=O)N2c2ccc(C)cc2)cc1Cn1nnc2ccccc21 (stereo unspecified) | i | i | 3 | -2 | 10* | i
Cc1ccc2nc(C)cc(NCCO)c2c1 | i | 8.7* | 10 | 5 | 53* | -67*
C/C(=N\NC(=O)c1cc(C)nc2ccccc12)c1cccc(Cl)c1 | i | i | 11 | 4 | . | .
Cc1nnc(Sc2cc(C(=O)NCCCN(C)Cc3ccccc3)c3ccccc3n2)s1 | i | 6.5* | 8 | 7 | 24* | -29*
COc1ccc(C(c2nnnn2CC2CCCO2)N2CCC(C(N)=O)CC2)cc1 (stereo unspecified) | i | i | 2 | 3 | -1 | i
CCn1c(/C=C/c2ccccc2)nc2ccccc21 | i | i | 11 | 7 | . | .
C=CCN1CCN(C(c2cc(OC)ccc2OC)c2nnnn2CC2CCCO2)CC1 (stereo unspecified) | i | 6.3* | -3 | -6 | 16* | i
Cc1cc(N2CCOCC2)n2cc(-c3ccc(F)cc3)nc2n1 | i | i | -5 | -4 | 31* | -21*
CN(C)C(/C=C/Nc1ccc([N+](=O)[O-])cc1)=C(C#N)C#N | i | 7.1* | 2 | 4 | 30* | -55*
COc1ccc(Cl)cc1N1C(=O)/C(=C\c2sccc2C)N=C1SCC(=O)NC1CC1 | i | i | -7 | -8 | . | .
COc1ccc(Cc2nnc(NC(=O)Nc3ccccc3F)s2)cc1OC | i | i | 14 | 3 | . | .
O=C(Oc1coc(CSc2ncccn2)cc1=O)c1ccccc1[N+](=O)[O-] | i | i | 4 | 7 | . | .
Cn1c(=O)c(=O)n(C)c2cc(N3CCOCC3)c(NS(=O)(=O)c3ccc(Br)cc3)cc21 | i | 7.1* | 1 | -6 | 53* | -43*
Cc1cc(C)nc(S/C=C/C(=O)c2ccccc2F)n1 | i | i | -7 | -5 | . | .
Cc1ccc(NC(=O)C2C3CCC(O3)C2C(=O)O)cc1Cl (stereo unspecified) | i | i | -4 | 1 | . | .
CCC(C)n1c(=N)c(C#N)cc2c(=O)n3cccc(C)c3nc21 (stereo unspecified) | i | 7* | -26 | -26 | 41* | -53*
CCCCCCCCCC[N+](C)(C)CC/C=C1/c2ccccc2Sc2ccc(Cl)cc21 | i | 8.2* | -1 | -9 | -1 | -47*
CCOC(=O)C1(CC2CCCCO2)CCN(Cc2cc(F)ccc2-n2cccn2)CC1 (stereo unspecified) | i | 9.4* | -1 | 1 | 49* | i
COc1cc(C(=O)O)ccc1OCc1ccncc1 | i | i | -3 | -1 | . | .
CCCCCCCC/C=C\CCCCCCCC(=O)O | i | i | 10 | -5 | . | .
CN1CCN(C(CNS(=O)(=O)c2ccc([N+](=O)[O-])cc2)c2ccc(F)cc2)CC1 (stereo unspecified) | i | i | 3 | -3 | . | .
COc1ccc(S(=O)(=O)NCc2cc(=O)n(C)c(=O)n2C)cc1C | i | i | 3 | 1 | . | .
O=C1CCC(c2ccc(-n3ccnc3)cc2)=NN1 | i | 7.3* | 8 | 7 | 23* | -28*
COCCn1c(-c2ccc(OC)cc2)c(-c2ccc(OC)cc2)oc1=O | i | i | -4 | -3 | . | .
O=[N+]([O-])c1ccc(-c2nc(-c3ccncc3)no2)cc1 | i | i | 7 | 1 | 26* | -36*
O=C(NCC(=O)N(CCc1ccccc1)C(C(=O)NC1CCCC1)c1cccnc1)c1ccco1 (stereo unspecified) | i | i | 7 | 11 | . | .

Bioassay records deposited in PubChem BioAssay by several laboratories.
